This note sets out measurements from ChEMBL document CHEMBL1154440, “Design and synthesis of 2-(2,6-dibromophenyl)-3-heteroaryl-1,3-thiazolidin-4-ones as anti-HIV agents” (Eur J Med Chem, 2008).

A short description of data set [1]: Selectivity index, ratio of CC50 for human CEM cells to EC50 for HIV1 3B. The class given is toxicity, cell-based, CCRF-CEM. The following applies: read-out: Ratio CC50/EC50.
Data set [2] in a line: Selectivity index, ratio of CC50 for human MT4 cells to EC50 for HIV1 3B. The data set is classed as toxicity, cell-based. The following applies: read-out: Ratio CC50/EC50. The essentials: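 Selectivity index is CC50/EC50. CC50 comes from the viable-cell count in mock-infected MT-4 cells.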
Data set [3] concerns Human immunodeficiency virus 1. Put plainly: Antiviral activity against HIV1 3B replication in human CEM cells assessed as inhibition of virus-induced syncytium formation after 4 days. Conditions: Human immunodeficiency virus 1, 3B, CCRF-CEM, 96 h.
Data set [4] has as its system Human immunodeficiency virus 1. Nature of the data set: Antiviral activity against HIV1 3B replication in human MT4 cells assessed as inhibition of virus-induced cytopathic effect after 5 days by tetrazolium-based colorimetric assay. The data set is classed as functional, organism-based. The following applies: Human immunodeficiency virus 1, 3B, MT4, 120 h.
Data set [5] is described as follows: Cytotoxicity against human MT4 cells by MTT assay. The class given is cell-based. The method in brief: (§1)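 CC50 was measured in parallel with the antiviral assays. It is the compound concentration that reduced by 50% the number of viable cells in mock-infected MT-4 or CEM cultures.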
On the technique in general: Tetrazolium assays rely on reduction of a dye to a coloured formazan, in cell work by metabolically active cells.

In data set [6] the test system is Human immunodeficiency virus 2. Put plainly: Antiviral activity against HIV2 ROD replication in human MT4 cells assessed as inhibition of virus-induced cytopathic effect at subtoxic concentration after 5 days by tetrazolium-based colorimetric assay. The data set is classed as functional, organism-based. (In general: Cytopathic effects are the visible damage that an infection or toxin causes in cultured cells.)

Data set [7] is described as follows: Cytotoxicity against human CEM cells by MTT assay. The class given is cell-based. The following applies: CEM cells (CCRF-CEM). The essentials:
as §1

Data set [8] has as its system Human immunodeficiency virus 2. Put plainly: Antiviral activity against HIV2 ROD replication in human CEM cells assessed as inhibition of virus-induced syncytium formation at subtoxic concentration after 4 days. The following applies: CCRF-CEM.
In data set [9] the target is Human immunodeficiency virus type 1 reverse transcriptase (Human immunodeficiency virus 1) (UniProt Q72547). Put plainly: Inhibition of HIV1 reverse transcriptase at 100 ug/ml after 1 hr by microtiter plate ELISA. The essentials:
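Nonradioactive kit ELISA. HIV-1 RT, template/primer and biotin- and DIG-labelled dNTPs were incubated in lysis buffer with or without inhibitor for 1 h at 37 °C. Product was captured on streptavidin and detected with anti-DIG-peroxidase and ABTS substrate. Absorbance at 405 nm is proportional to RT activity.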
Background: An ELISA detects its analyte on a solid surface through an enzyme-linked reagent.

Activity calls are given as the source filed them. No cut-off for these calls is given here.

In the case of `O=C1CSC(c2c(Br)cccc2Br)N1c1nccs1` (centres undefined), the selectivity ratio in data set [1] amounted to 194; in data set [2], 218. Also, the EC50 in [3] came to 0.56 µM; in [4] it was 0.5 µM. The CC50 in data set [5] and in [7] was 109 µM in each case. Further, the result in data set [6] and in data set [8] was inactive. The inhibition in [9] was 69.5%.
Regarding `O=C1CSC(c2c(Br)cccc2Br)N1c1ncccn1` (centres undefined), the selectivity ratio in [1] stood at 769; in data set [2], 687. Also, the EC50 in [3] turned out to be 0.23 µM; in data set [4] it was 0.24 µM. Also, the results for the CC50 in [5] and in data set [7] were 172 µM and 179 µM, respectively. Moreover, the result in data set [6] and in data set [8] was inactive. Also, the inhibition in [9] came to 100%.
`Cc1cccc(N2C(=O)CSC2c2c(Br)cccc2Br)n1` (centres undefined): the selectivity ratio in [1] came to 2950; in data set [2], 2660. Moreover, the EC50 in data set [3] worked out at 0.08 µM; in [4] it was 0.09 µM. Besides, the CC50 in data set [5] and in data set [7] was 233 µM in each case. Moreover, the result in data set [6] and in data set [8] was inactive. This compound also gave an inhibition in data set [9] of 79.5%.
Consider `Cc1cc(-c2ccccc2)nc(N2C(=O)CSC2c2c(Br)cccc2Br)n1` (centres undefined), for which the selectivity ratio in data set [2] was < 21. Besides, the EC50 in data set [4] was > 8.65 µM. Moreover, in data set [5], the midpoint of cytotoxicity, the CC50, lay at 184 µM. The outcome in data set [6] and in [8] was inactive. Besides, in [9], the inhibition came to 17.8%.
`Cc1nc(N2C(=O)CSC2c2c(Br)cccc2Br)nc(C)c1C` (centres undefined): the selectivity ratio was > 5020 in data set [1] and 3720 in [2]. The EC50 in [3] and in data set [4] was 0.06 µM in each case. In addition, the cytotoxic concentration (CC50) in [5] is 227 µM; in data set [7] it was > 273 µM. Besides, the result in data set [6] and in data set [8] was inactive. Also, the inhibition in data set [9] is 100%.
Turning to `Cc1cc(C(F)(F)F)nc(N2C(=O)CSC2c2c(Br)cccc2Br)n1` (centres undefined), the selectivity ratio in data set [1] was 161; in data set [2], 99. Besides, the EC50 in data set [3] is 0.36 µM; in [4], 0.32 µM. The CC50 in [5] stood at 32.6 µM; in data set [7], 59.3 µM. Also, the outcome in [6] and in data set [8] was inactive. In [9], this compound displayed an inhibition of 85.4%.
Take `O=C1CSC(c2c(Br)cccc2Br)N1c1ccccn1` (centres undefined): the selectivity ratio in data set [1] was 66; in [2], 60. Further, the EC50 is 0.27 µM in data set [3] and 0.22 µM in [4]. Further, the CC50 in data set [5] turned out to be 13.1 µM; in data set [7], 17.1 µM. In addition, the result in data set [6] and in data set [8] was inactive. The compound further yielded an inhibition in data set [9] of 85.2%.
In the case of `Cc1ccnc(N2C(=O)CSC2c2c(Br)cccc2Br)n1` (centres undefined), the selectivity ratio in [1] was 930; in [2] it was 757. For the same compound, the EC50 in data set [3] and in [4] was 0.04 µM throughout. The CC50 in data set [5] was found to be 33.9 µM; in data set [7], 36.3 µM. Also, the outcome in data set [6] and in [8] was inactive. Further, the inhibition in data set [9] came to 100%.
With `Fc1cccc(F)c1C1SCc2nc3ccccc3n21` (centres undefined) [THIAZOLOBENZIMIDAZOLE], the selectivity ratio in data set [1] is 45; in [2], 54.5. The outcome in data set [6] and in data set [8] was inactive.
For the compound `Cc1cc(N2C(=O)CSC2c2c(Br)cccc2Br)nc(C)n1` (centres undefined), the figures for the selectivity ratio in data set [1] and in data set [2] were 7 and 6, respectively. In addition, the EC50 in [3] is 4.67 µM; in [4], 5.21 µM. In addition, the CC50 came to 33.4 µM in data set [5] and 33.5 µM in data set [7]. Further, the outcome in data set [6] and in data set [8] was inactive. For the same compound, the inhibition in data set [9] came out at 66.4%.
Turning to `Clc1cccc(Cl)c1C1SCc2nc3ccccc3n21` (centres undefined), the selectivity ratio in data set [2] was 16. Also, the outcome in [6] and in data set [8] was inactive.
For `O=C1CSC(c2c(Br)cccc2Br)N1c1cccc(C(F)(F)F)n1` (centres undefined), the selectivity ratio in [1] is 8; in data set [2] it was 7. In addition, the results for the EC50 in [3] and in data set [4] were 3.96 µM and 4.56 µM, respectively. The CC50 in data set [5] was determined as 30 µM; in data set [7], 29.8 µM. The result in data set [6] and in data set [8] was inactive. The compound also displayed an inhibition in data set [9] of 23.9%.
As for `O=C1CSC(c2c(Br)cccc2Br)N1Cc1cccs1` (centres undefined), the selectivity ratio in data set [1] and in data set [2] was 59 in each case. Further, the EC50 in [3] stood at 0.6 µM; in [4] it was 0.58 µM. Also, the CC50 in data set [5] came out at 34.6 µM; in data set [7], 35.6 µM. The result in [6] and in [8] was inactive. Also, the inhibition in [9] came to 84.3%.
The compound `Cc1cc(C)nc(N2C(=O)CSC2c2c(Br)cccc2Br)n1` (centres undefined) displayed an inhibition in data set [9] of 100%.
In the case of `O=C1CSC(c2c(Br)cccc2Br)N1Cc1ccco1` (centres undefined), the selectivity ratio in data set [1] worked out at 200; in [2], 171. Besides, the figures for the EC50 in data set [3] and in data set [4] were 0.18 µM and 0.21 µM, respectively. Also, the CC50 in data set [5] came to 36.4 µM; in data set [7], 36.6 µM. Besides, the result in data set [6] and in data set [8] was inactive. Besides, the inhibition in [9] turned out to be 99%.
On to `O=C1CSC(c2c(Br)cccc2Br)N1Cc1ccccn1` (centres undefined), for which the selectivity ratio in data set [1] was 283; in data set [2], 209. Also, the EC50 in data set [3] was found to be 0.63 µM; in [4], 0.84 µM. Moreover, the CC50 in data set [5] was 174 µM; in data set [7], 117 µM. Moreover, the outcome in data set [6] and in data set [8] was inactive. In data set [9], this compound returned an inhibition of 97.6%.
On to `Cc1ccnc2c1NC(=O)c1cccnc1N2C1CC1` [NEVIRAPINE], for which the selectivity ratio was > 370 in [1] and > 1000 in data set [2]. In addition, the figures for the EC50 in data set [3] and in [4] were 0.01 µM and 0.05 µM, respectively. The CC50 in data set [5] was > 50 µM; in data set [7], > 4 µM. In addition, the result in [6] and in data set [8] was inactive.
`Cc1nc(N2C(=O)CSC2c2c(Br)cccc2Br)ccc1Br` (centres undefined): the selectivity ratio in data set [1] stood at 53; in data set [2], 96. In addition, the EC50 came to 1.83 µM in [3] and 1.03 µM in data set [4]. In addition, the cytotoxic concentration (CC50) in [5] and in [7] was 98 µM throughout. Further, the result in data set [6] and in data set [8] was inactive. In addition, the inhibition in data set [9] is 61.4%.

By EC50 is commonly meant the concentration that produces a half-maximal response. The CC50 is the concentration that lowers cell viability or growth by half. Usually inhibition stands for the change of the read-out against control, counted positive when it falls. Low readings indicate little suppression, high ones strong suppression.
